Activity calls are given as the source filed them. The rule behind the calls is not given here.
Legend:
[1] = Drug uptake in human AsPC1 cells at 5 uM after 3 to 24 hrs by FACS analysis; format: ADME, cell-based; settings: aspc1, 5 µM
Summary of the method: (§1)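 AsPC-1 cells (2 x 10^5) were seeded and kept in the dark at 37 °C for 24h. They were then incubated with 5 µM compound for 30 min to 24h. Cells were harvested by trypsin, washed three times in PBS and resuspended in PBS. Uptake was read as mean fluorescence intensity by FACS.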

[2] = Selectivity index, ratio of IC50 for dark toxicity in human PANC1 cells to IC50 for phototoxicity in human PANC1 cells; format: cell-based, PANC-1; settings: read-out: Ratio IC50
Summary of the method: (§2)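 The ratio is the dark-toxicity IC50 over the phototoxicity IC50 in the same cell line, both from 72h MTT. The dark arm received no light. The photo arm was irradiated at 660 nm, 50 mW, 9 J/cm² after 3h compound exposure.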

PANC-1 [3] = assay: Phototoxicity in human PANC1 cells assessed as reduction in cell viability preincubated for 3 hrs followed by 9 J/cm2 laser light irradiation and measured after 72 hrs by MTT assay; format: functional, cell-based; settings: PANC-1, light or radiation study
Summary of the method: (§3)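 Cells were seeded at 5.0 x 10^3 per well and incubated overnight at 37 °C. AsPC-1 was in RPMI-1640 and MIA PaCa-2/PANC-1 in DMEM, with 10% FBS. Cells took up compound for 3h, then received 660 nm laser light (50 mW, 9 J/cm²).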

[4] = Dark toxicity in human PANC1 cells assessed as reduction in cell viability after 72 hrs by MTT assay; format: cell-based, PANC-1
Summary of the method: (§4)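 AsPC-1 cells were grown in RPMI-1640, and MIA PaCa-2 and PANC-1 in DMEM, each with 10% FBS and 1% penicillin/streptomycin. 5.0 x 10^3 cells were seeded and left overnight at 37 °C. They were exposed to 0-300 µM compound for 3h without laser irradiation, then held 72h in the dark at 37 °C, 5% CO₂. Viability was read by MTT.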

[5] = Induction of singlet oxygen production in DMSO assessed as DPBF absorption intensity (reference value: 100%); format: functional
Summary of the method: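 DPBF (50 µM in DMSO) was mixed with 1 µM photosensitizer in the dark. Samples were irradiated at 660 nm, 50 mW, 2 J/cm² for 40 s. Singlet oxygen was read as the decay of normalized DPBF absorbance at 418 nm relative to a DPBF-only control.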

[6] = Dark toxicity in human MIAPaCa2 cells assessed as reduction in cell viability after 72 hrs by MTT assay; format: cell-based, MIA PaCa-2; summary of the method: as §4
MIA PaCa-2 [7] = assay: Phototoxicity in human MIAPaCa2 cells assessed as reduction in cell viability preincubated for 3 hrs followed by 9 J/cm2 laser light irradiation and measured after 72 hrs by MTT assay; format: functional, cell-based; settings: MIA PaCa-2, light or radiation study; summary of the method: as §3
[8] = Solubility of the compound in 2% DMSO/98% de-ionized water at 8.4 uM; format: physicochemical; settings: buffer
ASPC1 [9] = assay: Phototoxicity in human AsPC1 cells assessed as reduction in cell viability preincubated for 3 hrs followed by 9 J/cm2 laser light irradiation and measured after 72 hrs by MTT assay; format: functional, cell-based; settings: ASPC1, light or radiation study; summary of the method: as §3
[10] = Dark toxicity in human AsPC1 cells assessed as reduction in cell viability after 72 hrs by MTT assay; format: cell-based; summary of the method: as §4
[11] = Selectivity index, ratio of IC50 for dark toxicity in human MIAPaCa2 cells to IC50 for phototoxicity in human MIAPaCa2 cells; format: cell-based, MIA PaCa-2; settings: read-out: Ratio IC50; summary of the method: as §2
[12] = Selectivity index, ratio of IC50 for dark toxicity in human AsPC1 cells to IC50 for phototoxicity in human AsPC1 cells; format: cell-based; settings: read-out: Ratio IC50; summary of the method: as §2
[13] = Drug uptake in human AsPC1 cells at 5 uM by FACS analysis; format: ADME, cell-based; settings: aspc1, 5 µM, TDE = time-dependent effect; summary of the method: as §1
ASPC1 [14] = assay: Phototoxicity in human AsPC1 cells assessed as induction of apoptosis by measuring late apoptotic cells at 20 nM preincubated for 3 hrs followed by 9 J/cm2 laser light irradiation and measured after 24 hrs by Annexin V-FITC/propidium iodide staining based flow cytometry (reference value: 0.41%); format: functional
ASPC1 [15] = assay: Phototoxicity in human AsPC1 cells assessed as induction of apoptosis by measuring downregulation of Bcl2 expression at 20 to 40 nM preincubated for 3 hrs followed by 9 J/cm2 laser light irradiation and measured after 24 hrs by Western blot analysis; format: functional, cell-based
Summary of the method: (§5)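 Cells in six-well plates were exposed to compound for 3h and irradiated at 660 nm (50 mW, 9 J/cm²), then incubated 24h. Lysis was on ice in modified RIPA buffer (pH 7.4) with protease inhibitors. After clearing at 10,000g for 10 min at 4 °C, proteins were separated by 10% SDS-PAGE, blotted and detected by ECL.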

PANC-1 [16] = assay: Potency index, ratio of chlorin e6 IC50 to compound IC50 for phototoxicity in human PANC1 cells; format: functional
[17] = Drug uptake in human AsPC1 cells at 5 uM after 3 hrs by FACS analysis relative to chlorin e6; format: ADME, cell-based; settings: aspc1, 3 h; summary of the method: as §1
ASPC1 [18] = assay: Phototoxicity in human AsPC1 cells assessed as induction of apoptosis by measuring necrotic cells at 20 nM preincubated for 3 hrs followed by 9 J/cm2 laser light irradiation and measured after 24 hrs by Annexin V-FITC/propidium iodide staining based flow cytometry (reference value: 1.03%); format: functional
ASPC1 [19] = assay: Phototoxicity in human AsPC1 cells assessed as induction of apoptosis by measuring necrotic cells at 40 nM preincubated for 3 hrs followed by 9 J/cm2 laser light irradiation and measured after 24 hrs by Annexin V-FITC/propidium iodide staining based flow cytometry (reference value: 1.03%); format: functional
ASPC1 [20] = assay: Phototoxicity in human AsPC1 cells assessed as induction of apoptosis by measuring late apoptotic cells at 60 nM preincubated for 3 hrs followed by 9 J/cm2 laser light irradiation and measured after 24 hrs by Annexin V-FITC/propidium iodide staining based flow cytometry (reference value: 0.41%); format: functional
[21] = Drug uptake in human AsPC1 cells at 5 uM up to 0.5 to 24 hrs by FACS analysis; format: ADME, cell-based; settings: aspc1, 5 µM; summary of the method: as §1
ASPC1 [22] = assay: Phototoxicity in human AsPC1 cells assessed as induction of apoptosis by measuring late apoptotic cells at 40 nM preincubated for 3 hrs followed by 9 J/cm2 laser light irradiation and measured after 24 hrs by Annexin V-FITC/propidium iodide staining based flow cytometry (reference value: 0.41%); format: functional
ASPC1 [23] = assay: Phototoxicity in human AsPC1 cells assessed as induction of apoptosis by measuring necrotic cells at 60 nM preincubated for 3 hrs followed by 9 J/cm2 laser light irradiation and measured after 24 hrs by Annexin V-FITC/propidium iodide staining based flow cytometry (reference value: 1.03%); format: functional
[24] = Drug uptake in human AsPC1 cells at 5 uM after 24 hrs by FACS analysis relative to chlorin e6; format: ADME, cell-based; settings: aspc1, 24 h; summary of the method: as §1
ASPC1 [25] = assay: Phototoxicity in human AsPC1 cells assessed as induction of apoptosis by measuring upregulation of Bax expression at 20 to 40 nM preincubated for 3 hrs followed by 9 J/cm2 laser light irradiation and measured after 24 hrs by Western blot analysis; format: functional, cell-based; summary of the method: as §5
ASPC1 [26] = assay: Phototoxicity in human AsPC1 cells assessed as induction of apoptosis by measuring live cells at 60 nM preincubated for 3 hrs followed by 9 J/cm2 laser light irradiation and measured after 24 hrs by Annexin V-FITC/propidium iodide staining based flow cytometry (reference value: 91.51%); format: functional
MIA PaCa-2 [27] = assay: Potency index, ratio of chlorin e6 IC50 to compound IC50 for phototoxicity in human MIAPaCa2 cells; format: functional
ASPC1 [28] = assay: Phototoxicity in human AsPC1 cells assessed as induction of apoptosis by measuring early apoptotic cells at 60 nM preincubated for 3 hrs followed by 9 J/cm2 laser light irradiation and measured after 24 hrs by Annexin V-FITC/propidium iodide staining based flow cytometry (reference value: 7.05%); format: functional
ASPC1 [29] = assay: Potency index, ratio of chlorin e6 IC50 to compound IC50 for phototoxicity in human AsPC1 cells; format: functional
ASPC1 [30] = assay: Phototoxicity in human AsPC1 cells assessed as induction of apoptosis by measuring early apoptotic cells at 20 nM preincubated for 3 hrs followed by 9 J/cm2 laser light irradiation and measured after 24 hrs by Annexin V-FITC/propidium iodide staining based flow cytometry (reference value: 7.05%); format: functional
ASPC1 [31] = assay: Phototoxicity in human AsPC1 cells assessed as induction of apoptosis by measuring upregulation of cleaved caspase-9 expression at 20 to 40 nM preincubated for 3 hrs followed by 9 J/cm2 laser light irradiation and measured after 24 hrs by Western blot analysis; format: functional, cell-based; summary of the method: as §5
ASPC1 [32] = assay: Phototoxicity in human AsPC1 cells assessed as induction of apoptosis by measuring live cells at 20 nM preincubated for 3 hrs followed by 9 J/cm2 laser light irradiation and measured after 24 hrs by Annexin V-FITC/propidium iodide staining based flow cytometry (reference value: 91.51%); format: functional
ASPC1 [33] = assay: Phototoxicity in human AsPC1 cells assessed as induction of apoptosis by measuring live cells at 40 nM preincubated for 3 hrs followed by 9 J/cm2 laser light irradiation and measured after 24 hrs by Annexin V-FITC/propidium iodide staining based flow cytometry (reference value: 91.51%); format: functional
ASPC1 [34] = assay: Phototoxicity in human AsPC1 cells assessed as induction of apoptosis by measuring early apoptotic cells at 40 nM preincubated for 3 hrs followed by 9 J/cm2 laser light irradiation and measured after 24 hrs by Annexin V-FITC/propidium iodide staining based flow cytometry (reference value: 7.05%); format: functional
[35] = Solubility of the compound in 2% DMSO/98% de-ionized water at 8.2 uM; format: physicochemical; settings: buffer
[36] = Solubility of the compound in 2% DMSO/98% de-ionized water at 16 uM; format: physicochemical; settings: buffer

Question: With `C=Cc1c(C)c2cc3nc(c(CC(=O)OC)c4[nH]c(cc5nc(cc1[nH]2)C(C)=C5CC)c(C)c4C(=O)NCCCCCCNC(=O)CCCC(=O)Oc1ccc(/C=C/C(=O)CC(=O)/C=C/c2ccc(O)c(OC)c2)cc1OC)C(CCC(=O)OC)C3C` (stereo not drawn) as the compound, how does the Drug uptake [1] read?
Answer: Its Drug uptake is “Active”.

Question: What about the selectivity ratio [2] of the same compound?
Answer: Its selectivity ratio is over 6.58.

Question: And the IC50 (PANC-1 [3])?
Answer: The IC50 was 45.6 µM.

Question: What about the IC50 at 72 h [4] of the same compound?
Answer: Its IC50 at 72 h is over 300 µM.

Question: What about the Activity [5] of the same compound?
Answer: Its Activity is 10.1%.

Question: What about the IC50 at 72 h [6] of the same compound?
Answer: Its IC50 at 72 h is 265 µM.

Question: What about the IC50 (MIA PaCa-2 [7]) of the same compound?
Answer: The IC50 was 47.3 µM.

Question: And the solubility [8]?
Answer: Its solubility is “Soluble”.

Question: What about the IC50 (ASPC1 [9]) of the same compound?
Answer: Its IC50 is 10.1 µM.

Question: And the IC50 at 72 h [10]?
Answer: Its IC50 at 72 h is 285 µM.

Question: What about the selectivity ratio [11] of the same compound?
Answer: The selectivity ratio was 5.6.

Question: What about the selectivity ratio [12] of the same compound?
Answer: Its selectivity ratio is 28.3.

Question: And the Drug uptake [13]?
Answer: The Drug uptake was “Tde”.

Question: Which results are given for `C=Cc1c(C)c2cc3nc(c(CC(=O)OC)c4[nH]c(cc5nc(cc1[nH]2)C(C)=C5CC)c(C)c4C(=O)NCCOCCOCCNC(=O)CCCC(=O)Oc1ccc(/C=C/C(=O)CC(=O)/C=C/c2ccc(O)c(OC)c2)cc1OC)C(CCC(=O)OC)C3C` (stereo not drawn)?
Answer: Activity (ASPC1 [14]): 6.1%; Activity (ASPC1 [15]): Active; selectivity ratio [2]: > 7500; Ratio IC50 (PANC-1 [16]): 247; IC50 (PANC-1 [3]): 0.04 µM; fold change (FC) [17]: 47; IC50 at 72 h [4]: > 300 µM; Activity (ASPC1 [18]): 1.43%; Activity (ASPC1 [19]): 2.22%; Activity [5]: 12.1%; Activity (ASPC1 [20]): 15.65%; Drug uptake [21]: Active; Activity (ASPC1 [22]): 10.77%; Activity (ASPC1 [23]): 8.08%; fold change (FC) [24]: 29; IC50 at 72 h [6]: 83 µM; IC50 (MIA PaCa-2 [7]): 0.035 µM; Activity (ASPC1 [25]): Active; Activity (ASPC1 [26]): 51.45%; Ratio IC50 (MIA PaCa-2 [27]): 452; Activity (ASPC1 [28]): 24.82%; IC50 (ASPC1 [9]): 0.04 µM; IC50 at 72 h [10]: 186 µM; Ratio IC50 (ASPC1 [29]): 488; Activity (ASPC1 [30]): 15.09%; Activity (ASPC1 [31]): Active; selectivity ratio [11]: 2370; Activity (ASPC1 [32]): 77.38%; selectivity ratio [12]: 4650; Activity (ASPC1 [33]): 70.74%; Activity (ASPC1 [34]): 16.27%; solubility [35]: Soluble; Drug uptake [13]: Tde

Question: What does the source list for `C=Cc1c(C)c2cc3nc(c(CC(=O)O)c4[nH]c(cc5nc(cc1[nH]2)C(C)=C5CC)c(C)c4C(=O)O)C(CCC(=O)O)C3C` (stereo not drawn)?
Answer: selectivity ratio [2]: 6.6; IC50 (PANC-1 [3]): 10.1 µM; IC50 at 72 h [4]: 67 µM; solubility [36]: Soluble; Activity [5]: 9.88%; IC50 at 72 h [6]: 89 µM; IC50 (MIA PaCa-2 [7]): 15.8 µM; IC50 (ASPC1 [9]): 19.5 µM; IC50 at 72 h [10]: 126 µM; selectivity ratio [11]: 5.61; selectivity ratio [12]: 6.45; Drug uptake [13]: Tde
